Published values gathered from unrelated publications.
Each line is one published result; the experiments were not run side by side.
Cell line: COLO 205
Effect on: cell growth or viability

COc1cc2ccc(=O)oc2cc1OC
IC50 (MTT; 24 h): > 100000 nM

CC(C)[C@H](N)c1nc2cc(-c3ccncc3F)sc2c(=O)[nH]1
IC50 (MTT): 24.8 nM

COc1cc(Nc2nccc(-c3cnn4nc(OC)ccc34)n2)cc(C(F)(F)F)c1
IC50 (ATP luminescence): 510 nM

Cc1cc(-c2cc3nc([C@@H](N)C(C)C)[nH]c(=O)c3s2)ccn1
IC50 (MTT): 1410 nM

CC(C)C[C@H](NC(=O)[C@H](Cc1ccccc1)NC(=O)c1cnccn1)B(O)O
IC50 (ATP luminescence): 22 nM

COc1ccc(C(=O)/C=C/c2ccccc2Br)cc1S(N)(=O)=O
GI50 (SRB; 48 h): 2200 nM

COc1c2ccoc2c(OCC=C(C)C)c2oc(=O)ccc12
IC50 (MTT; 24 h): > 100000 nM

COc1ccc(C(=O)/C=C/c2cccc(Cl)c2)cc1S(N)(=O)=O
inhibition (SRB; 10 µM): 165%

CC(C)[C@H](N)c1nc2cc(-c3ccnc(F)c3)sc2c(=O)[nH]1
IC50 (MTT): 89.3 nM

COc1cccc(Oc2ccccc2NC(=O)CNC(=O)c2cccc3ccccc23)c1
GI50 (SRB; 48 h): 282 nM
